# System: not listed separately
# Assay: Parallel artificial membrane permeability assay
# Type: in vitro ADME
# Settings: PAMPA
# Method in brief: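 Test compound was supplied as a 10 mM DMSO stock and diluted 200-fold in pH 7.4 buffer. It was placed in the donor wells under an artificial lipid membrane filter plate holding pH 7.4 acceptor sink buffer. Plates were incubated 0.5 h at room temperature, with each well magnetically stirred. Donor and acceptor concentrations were measured by UV plate spectrometry in an automated workflow.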
row,"Papp at 0.5 hr, 50 µM",SMILES
1,68.2 ± 10.9 ×10⁻⁶ cm/s,"COc1cccc2cccnc12 [Compound 2, 8-methoxyquinoline]"
2,72.6 ± 24.8 ×10⁻⁶ cm/s,"CCOc1cccc2cccnc12 [Compound 3, 8-ethoxyquinoline]"
3,33.4 ± 3.1 ×10⁻⁶ cm/s,"Oc1c(I)cc(Cl)c2cccnc12 [Compound 4, 5-chloro-7-iodo-8-hydroxyquinoline, reference compound]"
4,77.9 ± 5.4 ×10⁻⁶ cm/s,"COc1c(I)cc(Cl)c2cccnc12 [Compound 5, 5-chloro-7-iodo-8-methoxyquinoline]"
5,30.8 ± 4.9 ×10⁻⁶ cm/s,"COc1ccc(Cl)c2cccnc12 [Compound 6, 5-chloro-8-methoxyquinoline]"

row,SMILES,"Papp at 0.5 hr, 50 µM"
1,"Oc1cccc2cccnc12 [Compound 1, 8-hydroxyquinoline, reference compound]",21.3 ± 1.6 ×10⁻⁶ cm/s

# System: not listed separately
# Assay: Caco-2 permeability assay
# Type: in vitro ADME
# Settings: human, Caco-2, pH 7.4
# Method in brief: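 Caco-2 cells were grown in MEM with 20% FBS at 37 °C and 5% CO2. They were seeded on transwell inserts at 0.165×10^5 cells/insert and cultured 21 days in 10% FBS MEM, with monolayer integrity checked by TEER. Monolayers were washed in HBSS/HEPES (10 mM, pH 7.4). Test compound (50 μmol/L) was added apically or basolaterally and incubated 2 h at 37 °C. The receiver side was quantified by UPLC/MS. Papp = dQ/dt×1/AC0, and efflux ratio = B→A/A→B.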
row,"efflux ratio at 2 h, 50 μmol/L",SMILES
1,0.6,"COc1cccc2cccnc12 [Compound 2, 8-methoxyquinoline]"
2,0.5,"CCOc1cccc2cccnc12 [Compound 3, 8-ethoxyquinoline]"
3,0.7,"Oc1c(I)cc(Cl)c2cccnc12 [Compound 4, 5-chloro-7-iodo-8-hydroxyquinoline, reference compound]"
4,0.6,"COc1c(I)cc(Cl)c2cccnc12 [Compound 5, 5-chloro-7-iodo-8-methoxyquinoline]"
5,0.7,"COc1ccc(Cl)c2cccnc12 [Compound 6, 5-chloro-8-methoxyquinoline]"

row,SMILES,"efflux ratio at 2 h, 50 μmol/L"
1,"Oc1cccc2cccnc12 [Compound 1, 8-hydroxyquinoline, reference compound]",0.8

# Same assay, conditions: human, Caco-2, pH 7.4, CaCo2 Papp A/B, apical to basolateral; 50 μmol/L; 2 hrs at 37°C
row,"Papp at 2 h, 50 μmol/L",SMILES
1,48.3 ± 2.6 ×10⁻⁶ cm/s,"COc1cccc2cccnc12 [Compound 2, 8-methoxyquinoline]"
2,20.7 ± 14.6 ×10⁻⁶ cm/s,"CCOc1cccc2cccnc12 [Compound 3, 8-ethoxyquinoline]"
3,47.3 ± 6.1 ×10⁻⁶ cm/s,"Oc1c(I)cc(Cl)c2cccnc12 [Compound 4, 5-chloro-7-iodo-8-hydroxyquinoline, reference compound]"
4,21.5 ± 3.1 ×10⁻⁶ cm/s,"COc1c(I)cc(Cl)c2cccnc12 [Compound 5, 5-chloro-7-iodo-8-methoxyquinoline]"
5,60.4 ± 2.4 ×10⁻⁶ cm/s,"COc1ccc(Cl)c2cccnc12 [Compound 6, 5-chloro-8-methoxyquinoline]"

row,SMILES,"Papp at 2 h, 50 μmol/L"
1,"Oc1cccc2cccnc12 [Compound 1, 8-hydroxyquinoline, reference compound]",38 ± 14.8 ×10⁻⁶ cm/s

# Same assay, conditions: human, Caco-2, pH 7.4, Caco2 Papp B/A, basolateral to apical; 50 μmol/L; 2 hrs at 37°C
row,"Papp at 2 h, 50 μmol/L",SMILES
1,29.9 ± 0.7 ×10⁻⁶ cm/s,"COc1cccc2cccnc12 [Compound 2, 8-methoxyquinoline]"
2,9.4 ± 2.5 ×10⁻⁶ cm/s,"CCOc1cccc2cccnc12 [Compound 3, 8-ethoxyquinoline]"
3,31.5 ± 2.2 ×10⁻⁶ cm/s,"Oc1c(I)cc(Cl)c2cccnc12 [Compound 4, 5-chloro-7-iodo-8-hydroxyquinoline, reference compound]"
4,12.5 ± 1.6 ×10⁻⁶ cm/s,"COc1c(I)cc(Cl)c2cccnc12 [Compound 5, 5-chloro-7-iodo-8-methoxyquinoline]"
5,41.3 ± 2.7 ×10⁻⁶ cm/s,"COc1ccc(Cl)c2cccnc12 [Compound 6, 5-chloro-8-methoxyquinoline]"

row,SMILES,"Papp at 2 h, 50 μmol/L"
1,"Oc1cccc2cccnc12 [Compound 1, 8-hydroxyquinoline, reference compound]",29 ± 1.1 ×10⁻⁶ cm/s

# System: MCF10dcis.com (DCIS) cells
# Assay: Copper accumulation in breast cancer cells measured by ICP-OES
# Type: cell-based, human
# Settings: 10 μM CuCl2 mixtures, 1 h (8-OHQ vs 2, 3) or 8 hrs (CQ vs 5, 6)
row,SMILES,difference in ability to accumulate cellular copper versus inactive analogs
1,"Oc1cccc2cccnc12 [Compound 1, 8-hydroxyquinoline, reference compound]",at least 100 fold
2,"Oc1c(I)cc(Cl)c2cccnc12 [Compound 4, 5-chloro-7-iodo-8-hydroxyquinoline, reference compound]",40–50 fold

# Same assay, conditions: compound-copper mixture
row,SMILES,increase of intracellular copper level
1,"Oc1cccc2cccnc12 [Compound 1, 8-hydroxyquinoline, reference compound]",135 fold
2,"COc1cccc2cccnc12 [Compound 2, 8-methoxyquinoline]",did not change the accumulation of intracellular copper
3,"CCOc1cccc2cccnc12 [Compound 3, 8-ethoxyquinoline]",did not change the accumulation of intracellular copper
4,"COc1c(I)cc(Cl)c2cccnc12 [Compound 5, 5-chloro-7-iodo-8-methoxyquinoline]",did not change the accumulation of intracellular copper
5,"COc1ccc(Cl)c2cccnc12 [Compound 6, 5-chloro-8-methoxyquinoline]",did not change the accumulation of intracellular copper

# System: not listed separately
# Assay: Cu-ligand binding by UV-vis titration
# Type: physicochemical
# Settings: UV-vis titration with CuCl2 in methanol; 0.1 mM compound
row,formation of copper complex,SMILES
1,could not form complexes with copper,"COc1cccc2cccnc12 [Compound 2, 8-methoxyquinoline]"
2,could not form complexes with copper,"CCOc1cccc2cccnc12 [Compound 3, 8-ethoxyquinoline]"
3,bind to copper and form complexes,"Oc1c(I)cc(Cl)c2cccnc12 [Compound 4, 5-chloro-7-iodo-8-hydroxyquinoline, reference compound]"
4,could not form complexes with copper,"COc1c(I)cc(Cl)c2cccnc12 [Compound 5, 5-chloro-7-iodo-8-methoxyquinoline]"
5,could not form complexes with copper,"COc1ccc(Cl)c2cccnc12 [Compound 6, 5-chloro-8-methoxyquinoline]"

row,SMILES,formation of copper complex
1,"Oc1cccc2cccnc12 [Compound 1, 8-hydroxyquinoline, reference compound]",bind to copper and form complexes

# System: breast cancer DCIS cells
# Assay: Cell proliferation assay
# Type: cell-based, human
# Settings: DCIS cells; compound without copper; 24 h; MTT
# Method in brief: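 DCIS human breast cancer cells were kept in DMEM/F12 with 5% horse serum, bicarbonate, 10 mM HEPES and antibiotics at 37 °C, 5% CO2. They were grown to 70–80% confluency, then given test compound alone or premixed with CuCl2 at various concentrations for 24 h at 37 °C. Medium was removed before the MTT read-out. Viability is expressed as percent of DMSO-treated cells (mean±SD, n=4).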
row,SMILES,toxicity of compound alone
1,"Oc1cccc2cccnc12 [Compound 1, 8-hydroxyquinoline, reference compound]",some toxicity
2,"Oc1c(I)cc(Cl)c2cccnc12 [Compound 4, 5-chloro-7-iodo-8-hydroxyquinoline, reference compound]",some toxicity

# Same assay, conditions: DCIS cells; compound without copper; 24 h; MTT; listed as 8-OHQ
row,SMILES,toxicity of compound alone
1,"Oc1cccc2cccnc12 [Compound 1, 8-hydroxyquinoline, reference compound]",much less or no toxicity

# Same assay, conditions: DCIS cells; compound without copper; 24 h; MTT; listed as CQ
row,SMILES,toxicity of compound alone
1,"Oc1c(I)cc(Cl)c2cccnc12 [Compound 4, 5-chloro-7-iodo-8-hydroxyquinoline, reference compound]",much less or no toxicity

# Same assay, conditions: unpublished work of the authors
row,SMILES,anti-proliferative effect of synthesized copper complex
1,[Cu+2].[O-]c1cccc2cccnc12.[O-]c1cccc2cccnc12 [Cu [8-OHQ]2],comparable to their copper mixtures
